Where two headings read alike, the source gives them in different places.
Legend:
[1] = Pharmacokinetics of CsA after intravenous administration; format: in vivo, Sprague-Dawley rats; conditions: rats, i.v. CsA 2.5 mg/kg, Q3GA 5 mg/kg i.v. 7 days
[2] = system: Cyp3a1; test: RT-qPCR mRNA expression in small intestine and liver; format: in vivo, rats; conditions: vs control
[3] = system: Cyp3a2; test: as above; format: in vivo, rats; conditions: vs control
[4] = system: Ugt1a1; test: as above; format: in vivo, rats; conditions: vs control
[5] = system: Sult1a1; test: as above; format: in vivo, rats; conditions: vs control
[6] = system: Gstm1; test: RT-qPCR mRNA expression in liver; format: in vivo, rats; conditions: vs control
[7] = system: Slco2b1; test: RT-qPCR mRNA expression in small intestine; format: in vivo, rats; conditions: vs control
[8] = system: Slco1b2; test: RT-qPCR mRNA expression in liver; format: in vivo, rats; conditions: vs control
[9] = system: Mdr1; test: RT-qPCR mRNA expression in small intestine and liver; format: in vivo, rats; conditions: vs control
How it was run: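 Rats, 3 per group, dosed once daily for 7 days: phosphate buffer 5 ml/kg i.v., test compound 2.5/5/10 mg/kg i.v. in phosphate buffer, ketoconazole 75 mg/kg i.g. in olive oil, or verapamil 4 mg/kg i.g. in water. Olive oil 5 ml/kg gavaged 30 min after day-7 dose. Killed 24 h post-dose after overnight fast; liver and intestinal mucosa snap-frozen. qPCR: 40 cycles, 58°C annealing; 2−ΔΔCq.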

[10] = system: Bcrp; test: RT-qPCR mRNA expression in small intestine and liver; format: in vivo, rats; conditions: vs control
[11] = system: Mrp2; test: as above; format: in vivo, rats; conditions: vs control
[12] = system: Car; test: as above; format: in vivo, rats; conditions: vs control
[13] = system: Cyp3a2; format: in vivo, rats; conditions: vs control
[14] = system: Ugt1a1; test: Western blot protein expression in small intestine and liver; format: in vivo, rats; conditions: vs control, P<0.001
[15] = system: Sult1a1; test: as above; format: in vivo, rats; conditions: vs control
[16] = system: OATP2B1; test: Western blot protein expression in small intestine; format: in vivo, rats; conditions: vs control
[17] = system: OATP1B2; test: Western blot protein expression in liver; format: in vivo, rats; conditions: vs control
[18] = system: P-gp; test: Western blot protein expression in small intestine and liver; format: in vivo, rats; conditions: vs control
[19] = system: Bcrp; test: as above; format: in vivo, rats; conditions: vs control
[20] = system: Pxr; format: in vivo, rats; conditions: vs control
[21] = system: Car; test: Western blot protein expression in small intestine and liver; format: in vivo, rats; conditions: vs control
[22] = liver, high-dose Q3GA 10 mg/kg i.v. 7 days, P<0.05
[23] = liver, low-dose Q3GA 2.5 mg/kg i.v. 7 days, P<0.001
[24] = liver, middle-dose Q3GA 5 mg/kg i.v. 7 days, P<0.001
[25] = small intestine, high-dose Q3GA 10 mg/kg i.v. 7 days, P<0.05
[26] = small intestine, low-dose Q3GA 2.5 mg/kg i.v. 7 days, P<0.001
[27] = small intestine, middle-dose Q3GA 5 mg/kg i.v. 7 days
[28] = liver, high-dose Q3GA 10 mg/kg i.v. 7 days, P<0.01
[29] = liver, middle-dose Q3GA 5 mg/kg i.v. 7 days, P<0.05
[30] = small intestine, high-dose Q3GA 10 mg/kg i.v. 7 days, P<0.001
[31] = liver, middle-dose Q3GA 5 mg/kg i.v. 7 days, P<0.01
[32] = small intestine, middle-dose Q3GA 5 mg/kg i.v. 7 days, P<0.05
[33] = liver, high-dose Q3GA 10 mg/kg i.v. 7 days
[34] = small intestine, high-dose Q3GA 10 mg/kg i.v. 7 days, P<0.01
[35] = high-dose Q3GA 10 mg/kg i.v. 7 days
[36] = low-dose Q3GA 2.5 mg/kg i.v. 7 days, P<0.001
[37] = middle-dose Q3GA 5 mg/kg i.v. 7 days
[38] = high-dose Q3GA 10 mg/kg i.v. 7 days, P<0.01
[39] = middle-dose Q3GA 5 mg/kg i.v. 7 days, P<0.01
[40] = liver, high-dose Q3GA 10 mg/kg i.v. 7 days, not significant
[41] = liver, low-dose Q3GA 2.5 mg/kg i.v. 7 days, P<0.01
[42] = liver, middle-dose Q3GA 5 mg/kg i.v. 7 days, not significant
[43] = small intestine, middle-dose Q3GA 5 mg/kg i.v. 7 days, P<0.01
[44] = liver, high-dose Q3GA 10 mg/kg i.v. 7 days, P<0.001

O=c1c(O[C@@H]2O[C@H](CO)[C@@H](O)[C@H](O)[C@H]2O)c(-c2ccc(O)c(O)c2)oc2cc(O)cc(O)c12 [Q3GA, Quercetin-3-O-β-D-glucoside]
effect on blood concentration of CsA after intravenous injection of CsA [1]: not affected
decrease in Cyp3a1 mRNA expression [2, 22]: 33.73%
decrease in Cyp3a1 mRNA expression [2, 23]: 65.14%
decrease in Cyp3a1 mRNA expression [2, 24]: 54.94%
decrease in Cyp3a1 mRNA expression [2, 25]: 43.57%
decrease in Cyp3a1 mRNA expression [2, 26]: 63.78%
decrease in Cyp3a1 mRNA expression [2, 27]: 26.08%
decrease in Cyp3a2 mRNA expression [3, 28]: 34.64%
decrease in Cyp3a2 mRNA expression [3, 23]: 64.68%
decrease in Cyp3a2 mRNA expression [3, 29]: 26.18%
decrease in Cyp3a2 mRNA expression [3, 30]: 39.36%
decrease in Cyp3a2 mRNA expression [3, 26]: 49.70%
decrease in Cyp3a2 mRNA expression [3, 27]: 17.93%
decrease in Ugt1a1 mRNA expression [4, 22]: 41.04%
decrease in Ugt1a1 mRNA expression [4, 23]: 76.13%
decrease in Ugt1a1 mRNA expression [4, 31]: 48.78%
decrease in Ugt1a1 mRNA expression [4, 30]: 37.83%
decrease in Ugt1a1 mRNA expression [4, 26]: 70.14%
decrease in Ugt1a1 mRNA expression [4, 32]: 24.08%
decrease in Sult1a1 mRNA expression [5, 33]: 18.39%
decrease in Sult1a1 mRNA expression [5, 23]: 58.06%
decrease in Sult1a1 mRNA expression [5, 29]: 31.94%
decrease in Sult1a1 mRNA expression [5, 34]: 52.02%
decrease in Sult1a1 mRNA expression [5, 26]: 64.54%
decrease in Sult1a1 mRNA expression [5, 32]: 33.80%
increase in Gstm1 mRNA expression [6, 35]: 75.09%
increase in Gstm1 mRNA expression [6, 36]: 248.40%
increase in Gstm1 mRNA expression [6, 37]: 85.41%
decrease in Slco2b1 mRNA expression [7, 38]: 39.57%
decrease in Slco2b1 mRNA expression [7, 36]: 62.19%
decrease in Slco2b1 mRNA expression [7, 37]: 20.49%
decrease in Slco1b2 mRNA expression ([8]; high-dose Q3GA 10 mg/kg i.v. 7 days, P<0.001): 53.54%
decrease in Slco1b2 mRNA expression [8, 36]: 68.06%
decrease in Slco1b2 mRNA expression [8, 39]: 38.39%
decrease in Mdr1 mRNA expression [9, 28]: 47.32%
decrease in Mdr1 mRNA expression [9, 23]: 67.60%
decrease in Mdr1 mRNA expression [9, 29]: 45.09%
decrease in Mdr1 mRNA expression [9, 30]: 33.33%
decrease in Mdr1 mRNA expression [9, 26]: 47.47%
decrease in Mdr1 mRNA expression ([9]; small intestine, middle-dose Q3GA 5 mg/kg i.v. 7 days, P<0.001): 17.51%
decrease in Bcrp mRNA expression [10, 40]: 29.23%
decrease in Bcrp mRNA expression [10, 41]: 56.15%
decrease in Bcrp mRNA expression [10, 42]: 29.23%
decrease in Bcrp mRNA expression [10, 34]: 43.68%
decrease in Bcrp mRNA expression [10, 26]: 63.83%
decrease in Bcrp mRNA expression [10, 32]: 27.52%
decrease in Mrp2 mRNA expression [11, 22]: 20.44%
decrease in Mrp2 mRNA expression [11, 23]: 68.86%
decrease in Mrp2 mRNA expression [11, 31]: 32.70%
decrease in Mrp2 mRNA expression [11, 34]: 28.66%
decrease in Mrp2 mRNA expression [11, 26]: 66.03%
decrease in Mrp2 mRNA expression [11, 43]: 34.53%
increase in Car mRNA expression [12, 28]: 74.60%
increase in Car mRNA expression [12, 23]: 224.76%
increase in Car mRNA expression [12, 24]: 98.73%
increase in Car mRNA expression [12, 25]: 117.54%
increase in Car mRNA expression [12, 26]: 265.44%
increase in Car mRNA expression [12, 32]: 99.57%
decrease in CYP3A2 protein expression [13, 44]: 47.16%
decrease in CYP3A2 protein expression [13, 23]: 54.18%
decrease in CYP3A2 protein expression [13, 24]: 33.07%
decrease in CYP3A2 protein expression [13, 34]: 38.67%
decrease in CYP3A2 protein expression [13, 26]: 55.28%
decrease in CYP3A2 protein expression [13, 27]: 21.68%
decrease in UGT1A1 protein expression [14, 33]: 49.63%
decrease in UGT1A1 protein expression ([14]; liver, low-dose Q3GA 2.5 mg/kg i.v. 7 days): 71.06%
decrease in UGT1A1 protein expression ([14]; liver, middle-dose Q3GA 5 mg/kg i.v. 7 days): 38.05%
decrease in UGT1A1 protein expression ([14]; small intestine, high-dose Q3GA 10 mg/kg i.v. 7 days): 46.57%
decrease in UGT1A1 protein expression ([14]; small intestine, low-dose Q3GA 2.5 mg/kg i.v. 7 days): 76.81%
decrease in UGT1A1 protein expression [14, 27]: 36.26%
decrease in SULT1A1 protein expression [15, 41]: 75.89%
decrease in SULT1A1 protein expression [15, 30]: 57.47%
decrease in SULT1A1 protein expression [15, 26]: 75.44%
decrease in SULT1A1 protein expression [15, 32]: 36.33%
decrease in OATP2B1 protein expression [16, 38]: 51.44%
decrease in OATP2B1 protein expression [16, 36]: 86.44%
decrease in OATP2B1 protein expression [16, 39]: 42.21%
decrease in OATP1B2 protein expression [17, 35]: 33.73%
decrease in OATP1B2 protein expression ([17]; low-dose Q3GA 2.5 mg/kg i.v. 7 days, P<0.01): 67.47%
decrease in OATP1B2 protein expression [17, 37]: 26.52%
decrease in P-gp protein expression [18, 44]: 47.26%
decrease in P-gp protein expression [18, 23]: 67.93%
decrease in P-gp protein expression [18, 31]: 39.92%
decrease in P-gp protein expression [18, 30]: 41.70%
decrease in P-gp protein expression [18, 26]: 65.31%
decrease in P-gp protein expression [18, 43]: 30.22%
decrease in BCRP protein expression [19, 22]: 30.86%
decrease in BCRP protein expression [19, 23]: 69.78%
decrease in BCRP protein expression [19, 29]: 27.73%
decrease in BCRP protein expression [19, 34]: 36.44%
decrease in BCRP protein expression [19, 26]: 70.61%
decrease in BCRP protein expression [19, 32]: 32.93%
increase in PXR protein expression [20, 41]: 182.93%
increase in PXR protein expression [20, 34]: 147.68%
increase in PXR protein expression [20, 26]: 258.85%
increase in PXR protein expression [20, 32]: 81.66%
increase in CAR protein expression [21, 40]: 211.76%
increase in CAR protein expression [21, 41]: 456.37%
increase in CAR protein expression [21, 42]: 208.32%
increase in CAR protein expression [21, 34]: 91.07%
increase in CAR protein expression [21, 26]: 235.46%
increase in CAR protein expression [21, 43]: 78.59%
